Measurements from different studies.
Lines come from different studies, so protocols differ.
Target: Serine/threonine-protein kinase 24 (STK24, Homo sapiens, UniProt Q9Y6E0)

SMILES	read-out	technique	tested at	remaining binding [%]
Cc1cnc(Nc2ccc(C(=O)N3CCC(N4CCCC4)CC3)cc2)nc1-c1cc2ccccc2s1	binding	competition with immobilised ligand	1 µM	84
Cc1cnn2ncc(-c3ccnc(N(C)C)n3)c2c1	binding		1 µM	98
Cc1nc(Cc2cccc(C(F)(F)F)c2)sc1-c1ccc(C(N)=O)nc1	cell-free assay	competition with immobilised ligand	1 µM	100
Nc1ncc2c(n1)-c1c([nH]c3ccc(C#CC4CC4)cc13)CCCC2	binding	competition with immobilised ligand	1 µM	80
Cn1nc(C(=O)NCc2ccc(C(=O)O)cc2)cc1-c1ccc2[nH]ccc2c1	cell-free assay	competition with immobilised ligand	0.1 µM	97
N[C@@H]1CCN(c2nccc(-c3cnn4ncccc34)n2)C1	binding		1 µM	100
CCS(=O)(=O)c1cc2cc(C[C@](O)(CC(C)(C)c3ccc(F)cc3C(N)=O)C(F)(F)F)[nH]c2cn1	cell-free assay	competition with immobilised ligand	1 µM	86
O=C(NCCCN1CCOCC1)c1ccc(Nc2nccc(-c3cc4ccccc4s3)n2)cc1	binding	competition with immobilised ligand	1 µM	39
COc1cnc(Nc2cccc(S(N)(=O)=O)c2)nc1N1CCN(c2ccccc2)C(=O)C1	binding	competition with immobilised ligand	1 µM	97
O=C(Nc1c[nH]nc1C(=O)NC1CCNCC1)c1cc(F)cc(F)c1	binding	competition with immobilised ligand	1 µM	91
O=C(NCc1ncc(C(F)(F)F)cc1Cl)c1ccc2c(c1)C1(CCS(=O)(=O)CC1)[C@@H](C1CC1)N2S(=O)(=O)c1ccc(F)cc1	cell-free assay	competition with immobilised ligand	1 µM	100
F[C@@H]1CCN(c2nccc(-c3cnn4ncccc34)n2)C1	binding		1 µM	93
COc1ncc2cc3ccccc3nc2c1C#N	cell-free assay	competition with immobilised ligand	5 µM	97
c1cnn2ncc(-c3ccnc(N4CCC45COC5)n3)c2c1	binding		1 µM	74
CN(C(=O)c1ccccc1)c1cc(N(C)c2ccc3c(c2)CCc2ccc(C(=O)NCCN4CCOCC4)cc2C3=O)ccc1F	cell-free assay	competition with immobilised ligand	1 µM	100
C[C@@H]1CCN(c2nccc(-c3cnn4ncccc34)n2)C1	binding		1 µM	63
FC(F)(F)Oc1cccc(-c2cnc3ccc(-c4ccncc4)nn23)c1	cell-free assay	competition with immobilised ligand	5 µM	86
CN(C)c1nccc(-c2cnc3ncccn23)n1	binding		1 µM	94
O=C(c1ccc(Nc2ncc(Cl)c(-c3cc4ccccc4s3)n2)cc1)N1CCC(N2CCCC2)CC1	binding	competition with immobilised ligand	1 µM	92
